Publication PMC2773842 (Cellular and Molecular Life Sciences: CMLS, 2006)

Columns and labels:
chip-bound C-peptide = molecular target: T1, chip-bound C-peptide (Homo sapiens, UniProt P01308); assay: SPR binding of C-peptide in solution to chip-bound C-peptide
T1 sequence (P01308 57-87 limits assumed): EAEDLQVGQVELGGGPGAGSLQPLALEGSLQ
Method in brief: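 Peptide was immobilised on the sensor chip by surface thiol coupling via the C-terminus (up to 5000 RU) or amine coupling via the N-terminus (up to 1000 RU). The same peptide was run as analyte at 20 µl/min, diluted from a 600 µM stock in H2O/HCl pH 5. Running buffers spanned pH 3–7 (citrate, bis-Tris or Tris/HCl, 10 mM) with 100 mM NaCl and 0.005% SP20.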

[1] = molecular target: insulin-insulin interactions (chip-bound insulin) (Homo sapiens, UniProt P01308); assay type: binding; conditions: peptide mixed with insulin analyte
Method in brief: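 Biacore SPR with insulin immobilized either C-terminally (surface thiol coupling, up to 5000 RU) or N-terminally (amine coupling, up to 1000 RU). Test peptide was premixed with insulin analyte at 1, 5, 10 and 20 µM and flowed at 20 µl/min. Running buffer was 10 mM Na citrate pH 5 with 100 mM NaCl and 0.005% SP20. Curves are averages of three runs after blank subtraction.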

insulin hexamer = insulin hexamer (Homo sapiens, UniProt P01308); assay: ESI-MS analysis of insulin oligomer states in insulin/C-peptide mixtures
insulin hexamer, sequence (P01308 25-54 limits assumed): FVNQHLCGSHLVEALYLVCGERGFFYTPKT
insulin hexamer, sequence (P01308 90-110 limits assumed): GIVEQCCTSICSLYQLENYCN

insulin-insulin interactions (chip-bound insulin), sequence (P01308 25-54 limits assumed): as the sequence (P01308 25-54 limits assumed) above

binding of C-peptide in solution to chip-bound C-peptide (chip-bound C-peptide): no evidence for such binding
effect on rate of dissociation in insulin-insulin SPR [1]: slightly reduce the rate of dissociation
Substance: C-peptide
effects on insulin in ESI-MS compared with scrambled C-peptide (insulin hexamer; at low peptide concentrations): slightly more effects on insulin than scrambled C-peptide
insulin hexamer signals in ESI mass spectra (insulin hexamer; nano-ESI-MS, pH 5, insulin 30 µM and C-peptide 30 µM (1:1)): markedly decreased from their level in insulin solutions to an absence in insulin-C-peptide mixtures
